Laboratory results from ChEMBL document CHEMBL3585325, “Discovery of (1R,2S)-2-{[(2,4-Dimethylpyrimidin-5-yl)oxy]methyl}-2-(3-fluorophenyl)-N-(5-fluoropyridin-2-yl)cyclopropanecarboxamide (E2006): A Potent and Efficacious Oral Orexin Receptor Antagonist” (J Med Chem, 2015).
Values after ≈ are worked out from the molar mass of the structure shown.

What was measured:
[1] = Activity at P-gp (unknown origin) assessed as corrected flux ratio; type: ADME; settings: human
In short: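 Reported as corrected flux ratio, i.e. the MDR1 flux ratio divided by the PK1 flux ratio.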

[2] = molecular target: T1, Orexin/Hypocretin receptor type 1 (Homo sapiens, UniProt O43613); assay: Binding affinity to human OX1R by radioligand displacement binding assay
T1 sequence (O43613 whole entry): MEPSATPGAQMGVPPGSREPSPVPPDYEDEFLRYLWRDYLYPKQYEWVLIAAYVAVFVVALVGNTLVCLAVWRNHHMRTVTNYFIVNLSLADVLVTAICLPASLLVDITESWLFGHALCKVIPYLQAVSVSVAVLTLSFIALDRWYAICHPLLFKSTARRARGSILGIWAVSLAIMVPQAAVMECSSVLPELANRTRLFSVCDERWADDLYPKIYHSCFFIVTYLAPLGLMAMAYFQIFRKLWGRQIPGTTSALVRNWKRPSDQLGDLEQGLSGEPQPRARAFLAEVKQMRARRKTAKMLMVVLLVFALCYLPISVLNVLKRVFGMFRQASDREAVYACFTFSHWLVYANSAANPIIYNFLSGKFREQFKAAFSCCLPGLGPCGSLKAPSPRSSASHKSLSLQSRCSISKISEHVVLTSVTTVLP
In short: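 Ki values come from single experiments run in triplicate.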

[3] = Aqueous solubility of the compound in Japanese Pharmacopoeia 1st fluid at pH 1.2 by DMSO solution precipitation method; type: physicochemical
In short: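 Solubility in Japanese Pharmacopoeia 1st fluid (aqueous HCl containing 34 mM NaCl), pH 1.2, measured at room temperature by precipitation from a DMSO solution.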

Cytochrome P450 2C19 = Cytochrome P450 2C19 (Homo sapiens, UniProt P33261); assay: Inhibition of CYP2C19 in human liver microsomes using S-mephenytoin as susbtrate incubated for 30 mins prior to substrate addition for 10 mins by LC-MS/MS analysis; type: ADME
CYP3A = CYP3A (Homo sapiens, UniProt P08684+P20815+P24462+Q9HB55); assay: Time dependent inhibition of CYP3A in human liver microsomes assessed as enzyme activity using midazolam as substrate at 10 uM incubated for 30 mins prior to substrate addition for 10 mins by LC-MS/MS analysis; type: ADME; parameters: scale not given: the % may be the effect or the level left; settings: probe midazolam, read-out: Activity
In short: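 Test compound at 10 μM preincubated 30 min at 37 °C with human liver microsomes (0.2 mg/mL), with or without an NADPH-generating system. Mixture then diluted 10-fold into a marker-substrate cocktail plus NADPH system and incubated 10 min at 37 °C. Midazolam served as the CYP3A probe. Metabolites measured by LC−MS/MS. Result is the residual activity with NADPH relative to without, as % of control.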

Orexin receptor type 2 = molecular target: T2, Orexin receptor type 2 (Homo sapiens, UniProt O43614); assay: Binding affinity to human OX2R by radioligand displacement binding assay
T2 sequence (O43614 whole entry): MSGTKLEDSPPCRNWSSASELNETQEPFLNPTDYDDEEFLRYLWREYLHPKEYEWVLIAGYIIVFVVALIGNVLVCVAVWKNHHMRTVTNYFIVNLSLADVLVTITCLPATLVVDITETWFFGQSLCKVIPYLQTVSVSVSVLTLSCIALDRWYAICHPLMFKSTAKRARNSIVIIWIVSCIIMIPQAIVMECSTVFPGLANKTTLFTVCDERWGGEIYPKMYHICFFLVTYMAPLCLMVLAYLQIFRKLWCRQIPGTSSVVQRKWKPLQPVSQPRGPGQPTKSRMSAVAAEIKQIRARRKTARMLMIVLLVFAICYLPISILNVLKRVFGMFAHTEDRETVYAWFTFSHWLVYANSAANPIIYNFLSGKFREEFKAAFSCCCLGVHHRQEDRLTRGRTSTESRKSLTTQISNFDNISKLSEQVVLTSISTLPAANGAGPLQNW

[4] = Metabolic stability in human liver microsomes assessed as residual ratio at 0.3 uM after 15 mins by LC-MS analysis; type: ADME; settings: read-out: Stability
In short: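 Human liver microsomes (0.2 mg/mL) incubated with test compound at 0.3 μM in 0.1% DMSO for 15 min at 37 °C, with and without an NADPH-generating system. Reaction stopped with acetonitrile/methanol (7:3) containing internal standard. Parent compound quantified by LC−MS. Value is the residual ratio in the presence versus absence of NADPH.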

Cytochrome P450 2D6 = Cytochrome P450 2D6 (Homo sapiens, UniProt P10635); assay: Inhibition of CYP2D6 in human liver microsomes using bufuralol as susbtrate incubated for 30 mins prior to substrate addition for 10 mins by LC-MS/MS analysis; type: ADME
Cytochrome P450 2C9 = Cytochrome P450 2C9 (Homo sapiens, UniProt P11712); assay: Inhibition of CYP2C9 in human liver microsomes using tolbutamide as susbtrate incubated for 30 mins prior to substrate addition for 10 mins by LC-MS/MS analysis; type: ADME
Cytochrome P450 1A2 = molecular target: T3, Cytochrome P450 1A2 (Homo sapiens, UniProt P05177); assay: Inhibition of CYP1A2 in human liver microsomes using phenacetin as susbtrate incubated for 30 mins prior to substrate addition for 10 mins by LC-MS/MS analysis; type: ADME
T3 sequence (P05177 whole entry): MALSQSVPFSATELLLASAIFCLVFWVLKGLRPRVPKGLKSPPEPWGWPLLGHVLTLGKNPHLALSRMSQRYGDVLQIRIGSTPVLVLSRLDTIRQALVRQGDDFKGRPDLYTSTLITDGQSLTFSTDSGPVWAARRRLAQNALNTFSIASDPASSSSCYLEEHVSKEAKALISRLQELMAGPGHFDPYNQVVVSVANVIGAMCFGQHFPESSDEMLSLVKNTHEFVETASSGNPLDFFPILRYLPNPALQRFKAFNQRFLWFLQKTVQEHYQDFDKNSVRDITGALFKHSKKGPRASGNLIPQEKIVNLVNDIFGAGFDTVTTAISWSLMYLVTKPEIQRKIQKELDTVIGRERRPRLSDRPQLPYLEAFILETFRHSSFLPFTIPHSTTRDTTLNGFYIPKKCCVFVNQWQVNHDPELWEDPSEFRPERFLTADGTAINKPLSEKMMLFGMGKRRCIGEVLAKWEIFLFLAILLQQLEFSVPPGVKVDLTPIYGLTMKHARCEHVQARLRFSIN

Cytochrome P450 2C8 = molecular target: T4, Cytochrome P450 2C8 (Homo sapiens, UniProt P10632); assay: Inhibition of CYP2C8 in human liver microsomes using rosiglitazone as susbtrate incubated for 30 mins prior to substrate addition for 10 mins by LC-MS/MS analysis; type: ADME
T4 sequence (P10632 whole entry): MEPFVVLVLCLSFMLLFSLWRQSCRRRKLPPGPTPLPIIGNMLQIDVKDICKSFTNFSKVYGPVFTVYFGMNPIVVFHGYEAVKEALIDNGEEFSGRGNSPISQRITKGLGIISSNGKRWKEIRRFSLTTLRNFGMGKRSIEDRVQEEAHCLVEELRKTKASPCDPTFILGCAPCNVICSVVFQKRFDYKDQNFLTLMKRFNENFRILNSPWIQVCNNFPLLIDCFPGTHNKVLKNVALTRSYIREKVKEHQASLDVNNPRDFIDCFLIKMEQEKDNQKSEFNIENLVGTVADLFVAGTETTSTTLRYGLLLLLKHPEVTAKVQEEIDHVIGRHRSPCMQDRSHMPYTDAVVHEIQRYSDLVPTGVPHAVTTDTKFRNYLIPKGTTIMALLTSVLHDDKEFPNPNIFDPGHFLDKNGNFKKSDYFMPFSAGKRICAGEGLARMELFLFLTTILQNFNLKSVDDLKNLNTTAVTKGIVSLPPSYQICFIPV

[5] = Aqueous solubility of the compound in Dulbecco's phosphate buffered saline at pH 7.4 by DMSO solution precipitation method; type: physicochemical
In short: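 Solubility in Dulbecco's PBS at pH 7.4, measured at room temperature by precipitation from a DMSO solution.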

Sequence of Cytochrome P450 2C19 (P33261 whole entry): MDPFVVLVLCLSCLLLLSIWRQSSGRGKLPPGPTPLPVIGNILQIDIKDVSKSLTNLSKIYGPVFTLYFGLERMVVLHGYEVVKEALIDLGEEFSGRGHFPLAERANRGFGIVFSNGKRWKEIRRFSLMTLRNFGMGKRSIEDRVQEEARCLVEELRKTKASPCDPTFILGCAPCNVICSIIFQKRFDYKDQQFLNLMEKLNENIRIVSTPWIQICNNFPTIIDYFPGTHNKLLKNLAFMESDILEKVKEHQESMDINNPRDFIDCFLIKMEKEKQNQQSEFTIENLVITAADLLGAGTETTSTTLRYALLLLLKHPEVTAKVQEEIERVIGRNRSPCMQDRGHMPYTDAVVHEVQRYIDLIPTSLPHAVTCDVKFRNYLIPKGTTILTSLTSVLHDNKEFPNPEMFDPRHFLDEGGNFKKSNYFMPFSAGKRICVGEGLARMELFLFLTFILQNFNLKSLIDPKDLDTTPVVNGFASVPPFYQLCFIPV
Sequence of Cytochrome P450 2C9 (P11712 whole entry): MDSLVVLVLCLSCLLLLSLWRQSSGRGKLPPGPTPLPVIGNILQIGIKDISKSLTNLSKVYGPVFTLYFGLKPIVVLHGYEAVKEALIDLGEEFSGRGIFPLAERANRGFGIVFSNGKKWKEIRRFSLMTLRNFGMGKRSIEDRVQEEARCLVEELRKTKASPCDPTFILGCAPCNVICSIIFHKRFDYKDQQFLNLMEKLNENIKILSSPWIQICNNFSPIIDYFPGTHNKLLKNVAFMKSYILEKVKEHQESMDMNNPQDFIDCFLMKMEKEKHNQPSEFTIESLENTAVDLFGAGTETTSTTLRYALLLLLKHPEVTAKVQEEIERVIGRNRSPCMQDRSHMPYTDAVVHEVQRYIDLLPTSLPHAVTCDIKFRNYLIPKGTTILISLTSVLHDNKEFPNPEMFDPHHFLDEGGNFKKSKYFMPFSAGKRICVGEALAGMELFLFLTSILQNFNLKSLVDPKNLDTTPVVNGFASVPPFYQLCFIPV
Sequence of Cytochrome P450 2D6 (P10635 whole entry): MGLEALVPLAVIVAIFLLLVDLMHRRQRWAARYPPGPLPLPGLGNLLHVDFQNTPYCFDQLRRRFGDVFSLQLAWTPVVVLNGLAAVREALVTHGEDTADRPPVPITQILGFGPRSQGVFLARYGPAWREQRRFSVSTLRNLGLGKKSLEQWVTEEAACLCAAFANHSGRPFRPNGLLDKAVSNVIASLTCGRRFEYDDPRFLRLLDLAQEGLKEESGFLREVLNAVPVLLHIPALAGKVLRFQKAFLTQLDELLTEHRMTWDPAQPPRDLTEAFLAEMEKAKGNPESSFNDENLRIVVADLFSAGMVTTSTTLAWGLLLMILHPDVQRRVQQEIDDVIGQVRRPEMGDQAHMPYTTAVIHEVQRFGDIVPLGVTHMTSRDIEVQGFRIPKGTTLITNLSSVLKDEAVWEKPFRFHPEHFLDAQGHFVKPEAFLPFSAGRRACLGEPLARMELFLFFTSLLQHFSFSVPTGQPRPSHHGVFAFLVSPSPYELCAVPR

COc1ccc(OC[C@@]2(c3ccccc3)C[C@H]2C(=O)Nc2ccc(C#N)cn2)cc1OC
Ratio [1]: 1 | Ki [2]: 0.106 µM | solubility kinetic [3]: 25 µM (≈ 10.7 µg/mL) | IC50 (Cytochrome P450 2C19): 8.6 µM | activity at 10 min, 10 µM (CYP3A): 49% | Ki (Orexin receptor type 2): 0.005 µM | remaining at 0.25 h, 0.3 µM [4]: 80% | IC50 (Cytochrome P450 2D6): > 10 µM | IC50 (Cytochrome P450 2C9): > 10 µM | IC50 (Cytochrome P450 1A2): > 10 µM | IC50 (Cytochrome P450 2C8): 8 µM | solubility kinetic [5]: 15 µM (≈ 6.44 µg/mL)
